ChEMBL document CHEMBL3091410, “Enmein-type 6,7-seco-ent-kauranoids from Isodon sculponeatus” (J Nat Prod, 2013)

Key:
SW480 [1] = test: Cytotoxicity against human SW480 cells after 48 hrs by MTS assay; format: functional, cell-based; conditions: SW480, 48 h
Outline: (§1)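 Lines obtained from ATCC, grown in RPMI-1640 or DMEM with 10% FBS at 37 °C, 5% CO2. Adherent cells seeded at 1 × 10^5 cells/mL and allowed to attach 12 h; suspension cells seeded just before dosing. Range of concentrations tested in triplicate for 48 h. MTS then added for 4 h at 37 °C, cells lysed in 20% SDS-50% DMF, OD read at 490 nm. IC50 by Reed and Muench method.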

MCF7 = test: Cytotoxicity against human MCF7 cells after 48 hrs by MTS assay; format: functional, cell-based; conditions: MCF7, 48 h; outline: as §1
A549 = test: Cytotoxicity against human A549 cells after 48 hrs by MTS assay; format: functional, cell-based; conditions: A549, 48 h; outline: as §1
SMMC-7721 = test: Cytotoxicity against human SMMC7721 cells after 48 hrs by MTS assay; format: functional, cell-based; conditions: SMMC-7721, 48 h; outline: as §1
HL-60 = test: Cytotoxicity against human HL60 cells after 48 hrs by MTS assay; format: functional, cell-based; conditions: HL-60, 48 h; outline: as §1
RAW264.7 = test: Inhibition of LPS-stimulated NO production in mouse RAW264.7 cells after 18 hrs by Griess assay; format: functional, cell-based; conditions: RAW264.7, 18 h
Outline: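 RAW264.7 macrophages, 2 × 10^5 cells/well in RPMI 1640 with 10% FBS, preincubated 24 h. Serial dilutions up to 25 μM (DMSO stock diluted in medium) given with 1 μg/mL LPS for 18 h. Supernatant mixed 1:1 with Griess reagent, in triplicate, 5 min; absorbance at 570 nm. Parallel MTS viability check under the same 18 h conditions.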

SW480 [2] = test: Potency index, ratio of cisplatin IC50 to compound IC50 for human SW480 cells; format: functional

Row | Structure (SMILES) | IC50 (SW480 [1]) | IC50 (MCF7) | IC50 (A549) | IC50 (SMMC-7721) | IC50 (HL-60) | IC50 (RAW264.7) | Ratio IC50 (SW480 [2])
1 | C=C1[C@@H]2CC[C@@H]3[C@](C2)(C(=O)O[C@H]2CCC(C)(C)[C@H]4[C@H](O)OC[C@@]243)[C@@H]1O | > 40 µM | > 40 µM | > 40 µM | > 40 µM | > 40 µM |  | 
2 | C=C1[C@@H](O)[C@]23C[C@@]1(O)C[C@@H](O)[C@H]2[C@]12CO[C@@H]4OC[C@](C)(CC[C@@H]1OC3=O)[C@@H]42 | > 40 µM | > 40 µM | > 40 µM | > 40 µM | > 40 µM |  | 
3 | C=C1C(=O)[C@]23C[C@H]1C[C@@H](O)[C@H]2[C@@]12CO[C@@H](O)[C@@H]1C(C)(C)CC[C@@H]2OC3=O [NODOSIN] | 12.1 µM | 23.5 µM | > 40 µM | 27 µM | 15 µM | 18.4 µM | 
4 | C=C1C(=O)[C@]23C[C@H]1C[C@@H](O)[C@H]2[C@]12CO[C@@H]4OC[C@](C)(CC[C@@H]1OC3=O)[C@@H]42 [SCULPONEATIN A] | 3.5 µM | 15 µM | 17.1 µM | 15.2 µM | 12.7 µM | 9.1 µM | 
5 | C=C1[C@H]2C[C@@]3(C(=O)O[C@H]4CCC(C)(C)[C@H]5[C@H](O)OC[C@@]45[C@@H]3[C@@H]3O[C@@H]32)[C@@H]1O | > 40 µM | > 40 µM | > 40 µM | > 40 µM | > 40 µM |  | 
6 | C=C1[C@@H]2C[C@@H](O)[C@@H]3[C@](C2)(C(=O)O[C@H]2CC[C@@]4(C)CO[C@H]5OC[C@]23[C@H]54)[C@@H]1O [SCULPONEATIN B] | > 40 µM | > 40 µM | > 40 µM | > 40 µM | > 40 µM |  | 
7 | C=C1[C@@H]2C=C[C@@H]3[C@](C2)(C(=O)O[C@H]2CCC(C)(C)[C@H]4[C@H](O)OC[C@@]243)[C@@H]1O | > 40 µM | > 40 µM | > 40 µM | > 40 µM | > 40 µM |  | 
8 | CC(=O)O[C@H]1C(=O)[C@@]2(C)[C@H]([C@H](OC(=O)c3ccccc3)[C@]3(O)C[C@H](OC(=O)[C@H](O)[C@@H](NC(=O)c4ccccc4)c4ccccc4)C(C)=C1C3(C)C)[C@]1(OC(C)=O)CO[C@@H]1C[C@@H]2O [PACLITAXEL] | < 0.008 µM | < 0.008 µM | < 0.008 µM | < 0.008 µM | < 0.008 µM |  | 
9 | CC1(C)[C@H](O)C[C@@H]2OC(=O)[C@@]34C[C@@H](C[C@@H](O)[C@H]3[C@]23CO[C@@H](O)[C@H]13)[C@](C)(O)C4=O | > 40 µM | > 40 µM | > 40 µM | > 40 µM | > 40 µM |  | 
10 | C=C1C(=O)[C@]23C[C@H]1CC[C@H]2[C@@]12CO[C@@H](O)[C@@H]1C(C)(C)[C@@H](O)C[C@@H]2OC3=O [ENEMIN] | > 40 µM | > 40 µM | > 40 µM | > 40 µM | > 40 µM |  | 
11 | C=C1C(=O)[C@]23C[C@H]1C[C@H](O)[C@H]2[C@@]12CO[C@@H](O)[C@@H]1C(C)(C)CC[C@@H]2OC3=O [EPINODOSIN] | > 40 µM | > 40 µM | > 40 µM | > 40 µM | > 40 µM |  | 
12 | C=C1C(=O)[C@]23C[C@H]1CC[C@H]2[C@@]12CO[C@@H](O)[C@@H]1C(C)(C)CC[C@@H]2OC3=O | 1 µM | 2.6 µM | 3.2 µM | 3.5 µM | 2.8 µM | 2.2 µM | 15
